Screens (PubChem)
PGC1a acetyl inh – inhibitors of PGC1a acetylation signal, primary screen, cell-based, U2OS, AlphaScreen, inhibitor mode; AlphaScreen anti-acetyl-lysine; with virally co-expressed GCN5 acetyltransferase; inhibition, % at 15.6 µM; actives 0.17% (n = 350,000); AID 651687, 2012;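 active = every replicate shows inhibition of at least 40%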;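 note: 0% = neutral control wells and 100% = positive control wells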
SIRT5 inh – SIRT5 desuccinylase inhibitors, primary screen, biochemical, fluorescence imaging, single point, set 5; NAD-dependent protein deacylase sirtuin-5, mitochondrial (Homo sapiens), Q9NXA8; Purified SirT5, succinyl-peptide AMC, trypsin-coupled fluorescence; inhibition, % at 15 µM; actives 1.1% (n = 330,000); AID 652115, 2013; in the data active = inhibition above about 15%
Target sequence (Q9NXA8 whole entry, looked up): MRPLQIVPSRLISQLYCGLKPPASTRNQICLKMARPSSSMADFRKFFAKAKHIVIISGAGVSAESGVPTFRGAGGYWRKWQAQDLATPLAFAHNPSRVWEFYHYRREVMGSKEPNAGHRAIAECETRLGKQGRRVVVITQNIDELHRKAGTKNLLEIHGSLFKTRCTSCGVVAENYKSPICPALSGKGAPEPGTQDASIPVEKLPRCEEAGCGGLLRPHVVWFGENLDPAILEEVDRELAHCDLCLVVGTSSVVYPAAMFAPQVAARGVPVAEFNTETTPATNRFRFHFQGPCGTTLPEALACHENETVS
rRNA inh HTS – reduced GFP signal of wild-type E. coli, primary screen, bacterial rRNA inhibitor project, GFP/RFP fluorescence, OD600, single point | E. coli WT GFP vs humanized-ribosome RFP mutants, 24 h; stronger effect = lower value; DMSO median 0, no signal -100 | GFP signal change (wild-type ribosome), % (test concentration not listed) | actives 1.6% (n = 350,000);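 active = significant combined selectivity score with lowered wild-type GFP, culture density cut under 30%, mutant RFP and density less affected; inactive = any of these conditions unmet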
Cneo AK release – Cryptococcus neoformans cell lysis inducers, primary screen, AK release luminescence, single concentration. C. neoformans lysis, adenylate kinase release luminescence, 4 h; normalised: neutral wells 0, clomiphene wells 100. lysis activity, % at 15 µM. actives 0.2% (n = 360,000);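 active = mean lysis activity across replicates of at least 80%, whatever share of replicates individually reach that level; inactive = mean lysis activity below 80%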
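Signal: Adenylate kinase release luminescence | Assay system: Log-phase Cryptococcus neoformans yeast cells | Input: Cells at 5 × 10^6 per mL | Buffer or medium: Fresh YPD growth medium | Compound: Single dose | Schedule: Static 4 h at 37 °C with compound, 1 h detection | Controls: Clomiphene | Read-out: Luminescence rise reflecting yeast cell lysis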
S100A4 inh HTS – inhibitors of S100A4-myosin IIA peptide binding, primary screen, biochemical, fluorescence polarization, TAMRA-MyoIIA peptide | AID 652163, 2013 | Protein S100-A4 (Homo sapiens), P26447 | inhibition, % at 10.7 µM | actives 0.14% (n = 360,000);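 active = mean inhibition of at least 70% across replicates, with every replicate also reaching that level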
Target sequence (P26447 whole entry, looked up): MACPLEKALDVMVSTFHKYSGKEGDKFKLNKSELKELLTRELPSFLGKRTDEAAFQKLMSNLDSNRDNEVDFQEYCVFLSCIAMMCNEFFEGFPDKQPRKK
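Test system: S100A4 monomer protein. Medium: HEPES buffer with Ca2+, pH 7.2. Reagent: fluorescent myosin IIA peptide, 5 nM. Compound dosing: single-point compound testing. Timing: 5 min between mix addition and reading. Benchmarks: DMSO neutral and TFP positive wells.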
Statin myotox sup – suppressors of statin myotoxicity in C2C12 myotubes, primary screen, cell-based, single point, plate reader; AID 602340, 2012; rescue of ATP level, % at 7.49 µM; actives 0.78% (n = 330,000); C2C12 myotubes + simvastatin, ATP luminescence, 48 h; scaled: DMSO 0, geranylgeraniol control 100;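 active = mean ATP rescue above about 67%, or every replicate alone reaching that limit, limit read from the data, passing the limit was not always enough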;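 note: myotubes were challenged with 10 µM simvastatin during compound exposure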
An asterisk follows results filed as active; nt = not tested or not shown. Compounds with a hit are over-represented: about 3% of the library has one in this group of screens.

SMILES	PGC1a acetyl inh	SIRT5 inh	rRNA inh HTS	Cneo AK release	S100A4 inh HTS	Statin myotox sup
O=C([C@@H]1[C@@H](CO)[C@@H]2Cn3c(cccc3=O)[C@@H]2N1CCC(F)(F)F)N1CCCCC1	nt	9.4	4.0	101.7*	19.6	-9.2
C[C@H]1Cn2cnc(C(=O)Nc3ccc(CNC(=O)OC(C)(C)C)cc3)c2C(=O)N1	nt	nt	16.3	-0.9	-0.7	27.3
Cc1ccc(N(C(=O)C2CCC(=O)N2)C2(C(=O)NC3CCCCC3)CCCCC2)cc1 (centres undefined)	44.8	nt	nt	-1.8	nt	119.3*
CC(/C=C1\SC(=S)N(CCC(=O)Nc2ccc(O)cc2)C1=O)=C\c1ccccc1	nt	-3.4	-7.8	7.1	-2.4	5.7
O=C(O)COc1ccc(/C=N/NC(=O)COc2nsnc2N2CCOCC2)cc1	-0.5	3.0	8.1	-2.2	6.9	-1.5
Cc1n[nH]c(C)c1N=Nc1ccc(Br)cc1	-2.0	2.8	-35.9*	3.1	-2.7	2.3
C[C@H](CO)N1C[C@H](C)[C@H](CN(C)Cc2ccc(C(F)(F)F)cc2)OCc2ccccc2-c2ccccc2C1=O	0.7	13.6	-7.0	nt	-5.6	nt
C[C@H]1CNC(=O)c2c(C(=O)Nc3ccc(CNC(=O)OC(C)(C)C)cc3)ncn21	nt	nt	-24.8*	-0.8	-2.5	-0.7
O=C1c2ccccc2C(=O)N1OCc1ccc(Cl)cc1	-3.2	nt	nt	-2.2	nt	68.1*
CO[C@H]1CN(C)C(=O)c2cc(NS(=O)(=O)CC(F)(F)F)ccc2OC[C@@H](C)N(CC2CCCCC2)C[C@H]1C	8.1	2.4	1.8	0.6	1.8	-18.7
CC1CC(C)CN(C(=O)/C=C/c2ccc([N+](=O)[O-])s2)C1 (centres undefined)	nt	-2.0	-29.1*	0.6	-1.2	nt
COc1cc(C(=O)Nc2nnc(-c3sccc3C)s2)cc(OC)c1OC	-12.9	nt	nt	-2.9	nt	98.4*
C[C@@H]1CN([C@H](C)CO)C(=O)c2c(c3ccccc3n2C)-c2ccccc2CO[C@@H]1CN(C)S(=O)(=O)c1cccc(C#N)c1	-3.1	1.5	3.9	51.2	-4.4	21.3
CCCCN(c1ccccc1)c1ncnc(N)c1[N+](=O)[O-]	52.0*	4.6	13.2	2.9	3.0	13.9
CC(C)n1cnc2c(NCc3ccccc3)cc(Cc3ccc(F)cc3)cc21	-3.2	-0.5	-21.4*	3.6	-1.1	4.7
COc1ccccc1CNC(=O)C[C@H]1C[C@H]2c3cc(NC(=O)Nc4ccc(C(F)(F)F)cc4)ccc3O[C@H]2[C@@H](CO)O1	3.6	-0.7	-3.6	0.5	-4.5	-2.1
Cc1c2cc(O)c(=O)cc-2oc2cc(O)c(O)cc12	5.3	29.5*	1.8	-2.5	180.1*	1.2
CCn1c(SCC(=O)Nc2ccc(S(=O)(=O)Nc3ccccn3)cc2)nnc1-c1ccncc1	12.0	nt	nt	-1.0	nt	94.7*
O=C(COc1cccnc1[N+](=O)[O-])N1N=C(c2ccc(Cl)cc2)CC1c1ccco1 (centres undefined)	-10.2	0.7	-19.7*	nt	1.1	nt
COc1ccc(N(C(=O)c2ccco2)C(C(=O)NC2CCCCC2)c2cccs2)cc1OC (centres undefined)	-8.7	nt	nt	nt	nt	18.6
O=C(NNC(=O)c1ccccc1O)c1ccc(Br)cc1	15.0	-1.0	-23.5*	-2.4	9.5	16.2
CCNC(=O)C[C@@H]1CC[C@@H]2[C@H](COc3ccc(NC(=O)c4ccc(F)c(F)c4)cc3C(=O)N2C)O1	-3.2	-2.5	0.7	1.5	-2.1	-13.7
O=[N+]([O-])c1ccc(NN=Cc2ccccc2O)nc1	4.9	nt	-29.8	8.3	-9.7	5.3
CO[C@@H]1CN(C)C(=O)c2cc(NC(=O)c3nc4ccccc4s3)ccc2OC[C@@H](C)N(Cc2ccccc2)C[C@H]1C	-11.5	nt	0.0	-2.4	1.9	-27.8
Cc1cccnc1-n1c(CCN2C(=O)c3ccccc3C2=O)nc2ccccc2c1=O	6.6	nt	nt	0.9	nt	71.9*
SMILES	PGC1a acetyl inh	SIRT5 inh	rRNA inh HTS	Cneo AK release	S100A4 inh HTS	Statin myotox sup
O=C(O)c1nn2c(C(F)(F)F)cc(-c3cccs3)nc2c1Cl	nt	-0.9	-19.7*	nt	7.0	nt
Cc1ccc(C(=O)N/C(=C\c2ccc(-c3cccc([N+](=O)[O-])c3)o2)C(=O)NCCCN(C)C)cc1	4.0	4.4	-29.2*	-4.4	10.2	-19.9
CCC(=O)Nc1ccc2c(c1)OC[C@@H](C)N(CC1CCCCC1)C[C@@H](C)[C@@H](OC)CN(C)C2=O	15.6	nt	1.3	-1.6	nt	-9.4
C[C@H](CO)N1C[C@H](C)[C@@H](CN(C)CC2CCCCC2)Oc2ccc(NC(=O)Nc3ccc4c(c3)OCO4)cc2CC1=O	3.8	15.9*	0.8	2.5	0.8	-13.0
Cc1ccc(C2=[N+]([O-])C3(CCCCC/C3=N\O)N(O)C2(C)C)o1 (centres undefined)	-4.7	nt	nt	0.6	nt	nt
CC(=O)N(C)C[C@H]1Oc2ncc(C#Cc3ccccn3)cc2C(=O)N([C@@H](C)CO)C[C@@H]1C	-9.8	5.8	6.2	1.6	14.3	16.5
O=C(Nc1ccc(F)cc1)N1CC(=O)N2[C@H](C1)[C@H](c1ccc(C3=CCCC3)cc1)[C@@H]2CO	-0.4	0.8	-1.5	nt	-29.1	nt
CCC(Sc1nc2ncnc(N)c2[nH]1)C(=O)O (centres undefined)	1.0	16.8*	3.5	-2.1	-1.6	6.0
O=C(c1ccc(F)cc1)N1CC(=O)N2[C@@H](CO)[C@H](c3ccc(-c4ccccc4)cc3)[C@@H]2C1	-6.6	3.8	0.3	nt	-11.8	nt
COc1ccc(CNc2c(C(=O)O)cnc3c2cnn3C)cc1	0.9	nt	-18.1	-2.6	-2.4	1.9
